High-throughput results (PubChem BioAssay)
This is a sample that favours compounds with a hit; in the whole collection about 5.2% have one here.
ZTA counter = blocks Epstein-Barr virus ZTA, an EBNA-1 counter-screen. P03206. ZTA-DNA binding, fluorescence polarization. inhibition, % at 11 µM. 0.15% of 320,000 active. AID 2234; in the data active means inhibition above about 33%
Target sequence (P03206 whole entry, looked up): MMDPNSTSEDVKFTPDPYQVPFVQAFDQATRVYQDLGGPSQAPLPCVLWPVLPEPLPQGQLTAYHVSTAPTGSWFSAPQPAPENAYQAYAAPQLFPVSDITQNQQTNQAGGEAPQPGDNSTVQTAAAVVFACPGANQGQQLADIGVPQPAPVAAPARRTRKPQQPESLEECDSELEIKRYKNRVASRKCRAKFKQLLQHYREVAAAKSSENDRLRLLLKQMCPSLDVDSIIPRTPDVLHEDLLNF
HCV core dimer = inhibitors of HCV core protein dimerization, primary screen, biochemical, TR-FRET, high-throughput | TR-FRET GST/Flag-core106 dimerization, 1536-well | inhibition, % at 5 µM | 0.33% of 300,000 active | AID 1899, 2009;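 active means inhibition above the mean of all tested compounds plus 3 SD, set per screening campaign, cut at about 45% in these data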
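System: GST-tagged and Flag-tagged HCV core protein residues 1-106 / Input: core106 proteins, GST 13.5 nM and Flag 17 nM / Buffer or medium: KF-containing HEPES buffer, pH 7.45, DTT, CHAPS, BSA / Probe or stimulus: Eu-anti-GST and XL665-anti-Flag labelled anti-tag antibodies / Schedule: 4 h, 22.5 °C incubation / Technique: TR-FRET 671 and 617 nm emission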
ALR H2O2 inh = inhibitors of human ALR sulfhydryl oxidase, primary screen, biochemical, H2O2 detection, HRP-luminol luminescence, single point. inhibition, % (no concentration beside the values). purified ALR, DTT oxidation. AID 485317, 2010. 3.8% of 290,000 active;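 active means mean replicate inhibition above about 79%, with every replicate also reaching it, limit read from the data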
Target sequence (P55789 whole entry, looked up): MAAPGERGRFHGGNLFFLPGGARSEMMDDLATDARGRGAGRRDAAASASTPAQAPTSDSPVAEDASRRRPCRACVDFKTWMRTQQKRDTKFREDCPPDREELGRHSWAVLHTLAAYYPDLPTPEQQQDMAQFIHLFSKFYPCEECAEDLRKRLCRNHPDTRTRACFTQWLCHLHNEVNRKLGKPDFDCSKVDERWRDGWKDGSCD
EBNA-1 inhibitor = EBNA-1 DNA-binding inhibitors, primary screen, biochemical, fluorescence polarization; inhibition, % at 14.8 µM; 0.34% of 300,000 active; AID 1950, 2009; in the data active means inhibition above about 28%
HCV NS3 hel inh = inhibitors of HCV NS3 helicase, primary screen, biochemical, Cy5 molecular beacon fluorescence; Hepatitis C virus NS3 helicase; NS3 helicase DNA unwinding; inhibition, % at 10.9 µM; 0.56% of 290,000 active; AID 1800, 2009;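 active means inhibition above the mean of all tested compounds plus 3 SD, set per campaign, cut at about 35% in these data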;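 further: 0% = DMSO wells and 100% = thioflavine S control wells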
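System: HCV NS3 helicase fragment; control set: DMSO and thioflavine S; technique: Cy5 fluorescence at 0 and 60 min, beacon hairpin quenching; reagent: beacon DNA duplex substrate plus ATP; replicates: singlicate; schedule: 1 h reaction at 25 °C, ATP-initiated; medium: MOPS buffer pH 6.5 with MgCl2, DTT, Tween20, BSA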
PfM18AAP inh = PfM18AAP inhibitors, malaria aminopeptidase, primary screen, biochemical, QFRET, recombinant enzyme. H-Glu-NHMec fluorogenic cleavage. inhibition, % at 7.35 µM. 1.2% of 290,000 active;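 active means inhibition above the campaign mean inhibition over all tested compounds plus 3 SD, cut at about 28% in these data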;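 further: 0% = plate median of test compound wells and 100% = 2 mM ZnCl2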
* hit, by the source's call; . = no result given.

SMILES | ZTA counter | HCV core dimer | ALR H2O2 inh | EBNA-1 inhibitor | HCV NS3 hel inh | PfM18AAP inh
Cc1ccc(/C=C2/C(=O)NC(=O)N(CC3CCCO3)C2=O)s1 (stereo not drawn) | -6 | 7 | 97* | 7 | 16 | -5
CC(=O)OC1N=C(c2ccccc2Cl)c2cc(Br)ccc2N(C)C1=O (stereo not drawn) | 7 | -1 | . | 12 | -4 | 4
Cc1cccnc1-n1c(C)nc2ccccc2c1=O | -13 | -5 | -2 | 8 | 8 | -1
CSCCC(N=Cc1c(O)n(-c2ccc(Cl)cc2)c(=O)[nH]c1=O)C(=O)OC(C)(C)C (stereo not drawn) | -15 | -5 | -23 | 8 | -2 | -1
COP(=O)(OC)C(Nc1ccccc1)c1ccccc1 (stereo not drawn) | -11 | 4 | 96* | -6 | 6 | 8
NC1CCc2cc(O)c(O)cc2C1 (stereo not drawn) | -3 | 4 | . | 9 | . | .
COc1ccc(C(=O)Oc2cccc3cccnc23)cc1S(=O)(=O)N1CCOCC1 | 7 | 0 | -9 | 0 | -25 | -6
CC(Cc1ccccc1Sc1ccc(O)cc1)N(C)C (stereo not drawn) | 17 | 0 | 99* | 1 | -24 | -4
CN1CCc2nc(SCc3cccc(Br)c3)c(C#N)cc2C1 | 18 | 4 | 99* | 7 | -33 | 7
Cc1ccc(-n2c(O)c(/C=N/N3CCCCCC3)c(=O)[nH]c2=O)cc1C | 1 | -2 | . | -6 | 3 | 5
Cc1cccc(-n2c(O)c(/C=N/NC(=O)c3ccncc3)c(=O)[nH]c2=O)c1 | 9 | 1 | -1 | 4 | 5 | 1
COCCCn1c(N)c(C(=O)OCCOC)c2nc3ccccc3nc21 | 13 | 1 | . | 9 | 8 | 9
C=CCN1C(=O)NC(=O)/C(=C/C=C/c2ccccc2)C1=O | . | . | . | . | 1 | -4
O=C1NC(=O)N(Cc2ccccc2Cl)C(=O)/C1=C/c1cccs1 | 2 | 19 | 97* | 5 | 23 | 8
CCN1C(=O)/C(=C/c2ccc3c(c2)CCN3CCCCl)C(=O)NC1=S | 5 | 84* | 98* | 7 | 16 | 4
c1ccc2c(c1)Sc1ccccc1N2CC1CN2CCC1CC2 (stereo not drawn) | 7 | -7 | 98* | 7 | -48 | 3
CNC(=O)Oc1ccc(N(C)C)cc1C(C)C | 1 | -4 | 92* | -3 | 0 | -5
CCOC(=O)c1c(-n2c(C)cc(/C=C3\C(=O)NC(=O)N(C)C3=O)c2C)sc2c1CCCC2 | -3 | 24 | -2 | -16 | 6 | 10
CCOC(=O)C1=Nc2ccccc2/C1=C\c1c(O)n(C)c(=O)n(C)c1=O | -3 | 5 | 98* | -3 | 8 | -4
Cc1ccnc(NS(=O)(=O)c2ccc(N=Cc3c(O)n(C)c(=O)n(C)c3=O)cc2)n1 | 4 | 0 | 3 | 8 | -5 | 2
CCC(=Nc1ccc2c(c1)CCC2)c1c(O)n(-c2ccc(OC)cc2)c(=O)[nH]c1=O | -13 | 10 | . | 0 | 3 | -1
CCOP(=O)(OCC)C(O)c1ccc(OC)cc1 (stereo not drawn) | -2 | -1 | . | 4 | 10 | 0
COC(=O)C1=C(c2ccc(F)cc2OCc2ccccc2)C[C@@H]2CC[C@H]1N2C(=O)NCCCc1ccccc1 | 4 | . | 3 | . | . | .
OCC12CO[C@@H]3c4ccccc4[C@H](OC1)N32 (stereo partly drawn) | 4 | -3 | -4 | -1 | -1 | 2
C=C1C(=O)O[C@@H]2C[C@@H](C)[C@@H]3C4OC4C(=O)[C@@]3(C)[C@@H](O)[C@H]12 (stereo partly drawn) | 5 | -7 | 98* | 8 | . | .
SMILES | ZTA counter | HCV core dimer | ALR H2O2 inh | EBNA-1 inhibitor | HCV NS3 hel inh | PfM18AAP inh
Cc1[nH]c2ccc(O)cc2c1CCN | 1 | -9 | 96* | 2 | . | .
CN1C(=O)C(=Cc2sc(=O)n(-c3ccccc3)c2N(C)C)C(=O)N(C)C1=O | 8 | 1 | 12 | -1 | 5 | 3
CCN1C(=O)/C(=C\c2ccc([N+](=O)[O-])s2)C(=O)NC1=S | . | . | . | . | 31 | 17
Cc1cccc(N2C(=O)NC(=O)/C(=C\C=C\c3ccco3)C2=O)c1 | 10 | -6 | 64 | 8 | 27 | 12
COc1cccc(-n2nc(C(=O)N3CCC4(CC3)OCCO4)c3ccccc3c2=O)c1 | 17 | 3 | 94* | 5 | 4 | -3
CN1CCN(c2ccc(N)cc2Cl)CC1 | -11 | -2 | 90* | -5 | -10 | 3
Oc1ccc(C(=C(Cl)Cl)c2ccc(O)cc2)cc1 | 0 | 0 | 86* | 1 | -41 | 7
CN1CCN(c2ccc(NC(=O)Oc3ccccc3)cc2)CC1 | -5 | -9 | 80* | 3 | 0 | 4
O=C1NC(=S)N(c2ccc(Cl)cc2)C(=O)/C1=C/N1CCN(C(=O)c2ccco2)CC1 | -8 | 2 | 97* | -9 | 7 | -10
Cc1c(CC(=O)N2C[C@H]3C[C@@H](C2)c2cccc(=O)n2C3)c(=O)oc2c(C)c(O)ccc12 | 3 | 4 | 89* | 1 | -13 | -3
COc1ccccc1CCNC1CCC(C(C)(C)C)CC1 (stereo not drawn) | -14 | -1 | -3 | -7 | -22 | 1
CCOC(=O)C1(c2ccccc2)CCN(CCC(C#N)(c2ccccc2)c2ccccc2)CC1 | 7 | 11 | -4 | -2 | . | .
CCOC(=O)c1ccccc1NC(=O)c1c(O)[nH]c(=S)[nH]c1=O | -9 | -4 | 92* | 6 | . | .
Cc1ccc(-n2c(O)c(/C=N/Nc3ccccc3)c(=O)[nH]c2=O)cc1C | 6 | -1 | 99* | -15 | 8 | 6
C[C@H](N)CN1CCc2ccc(Br)cc21 | 16 | -14 | 99* | -2 | . | .
CNc1ccc2nc3ccccc3[n+](C)c2c1 | 83* | -112 | . | 45* | 18 | -9
CCOc1ccccc1C1SCC(=O)Nc2c1c(=O)[nH]n2C(CC)CC (stereo not drawn) | -6 | -1 | -9 | -9 | -2 | -13
O=[N+]([O-])c1cc(O)c(O)c([N+](=O)[O-])c1 | 10 | -4 | 92* | 4 | . | .
CCCC/C(=N\O)c1c[nH]c2ccccc12 | 1 | -6 | 89* | -2 | -7 | -7
COC(=O)C1=C(c2cccc(OC)c2OC)C[C@@H]2CC[C@H]1N2C(=O)N1CCOCC1 | -13 | -2 | -9 | 9 | . | .
